From PubChem BioAssay
Only some compounds are listed: those with a hit (about 2.2% of all), similar ones and a draw of the others.
Exocytosis inh: LAMP-1 surface exposure blockers, TALL-104 cells – cell-based, flow cytometry, MLPCN library, primary screen; AID 651702, 2012; TALL-104 LAMP-1 surface exposure; cells stimulated with thapsigargin and PMA; 0.66% of 360,000 active; inhibition, % at 10 µM;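 active = inhibition above about 55%, limit read from the data; inconclusive = no clear call, values can overlap the other calls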
CSN inh: inhibitors of CSN-mediated cullin deneddylation, primary screen, biochemical, fluorescence polarization, uHTS; COP9 signalosome complex subunit 5 (Homo sapiens), Q92905; Purified CSN, SCF-Nedd8-OG deneddylation; inhibition, % at 12.5 µM; 0.38% of 360,000 active; AID 651999, 2013;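 active = pattern-corrected inhibition above about 35%, with an unprinted fluorescence ratio check between 0.5 and 1.5, limit read from the data, passing the limit was not always enough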;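 note: 0% = enzyme with substrate and 100% = substrate without enzyme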
Target sequence (Q92905 whole entry, looked up, one chain of several): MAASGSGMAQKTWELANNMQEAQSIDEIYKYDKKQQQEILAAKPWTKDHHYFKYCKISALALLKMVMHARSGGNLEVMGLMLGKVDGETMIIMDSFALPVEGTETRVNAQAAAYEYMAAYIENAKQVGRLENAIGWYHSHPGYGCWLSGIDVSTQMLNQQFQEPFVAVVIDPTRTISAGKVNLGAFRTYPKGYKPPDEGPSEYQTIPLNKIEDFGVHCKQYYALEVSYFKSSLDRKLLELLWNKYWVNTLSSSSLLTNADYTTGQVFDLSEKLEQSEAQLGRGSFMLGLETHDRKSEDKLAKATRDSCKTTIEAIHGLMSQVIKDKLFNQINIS
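Material: purified human Csn5 enzyme expressed in HEK293T cells / Medium: Tris buffer pH 7.5, NaCl, DTT, Tween-20, trehalose, ovalbumin / Compound dosing: 12.5 µM single point / Schedule: 90 min incubation of compound, enzyme and substrate at room temperature / Signal: fluorescence polarization of the substrate / Control set: no-enzyme wells high, enzyme-with-substrate wells low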
Myeloid diff MLP: induction of myeloid progenitor differentiation, primary screen, cell-based, flow cytometry, MLPCN library; calls only at 10 µM; 1% of 360,000 active; ER-HoxA9 myeloid progenitors, lysozyme-GFP differentiation; AID 624256, 2012;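 active = normalized GFP-positive differentiation at or above the plate's own cutoff, the solvent-only control mean plus 3 SD; inconclusive = no clear call, values can overlap the other calls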;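 note: cells exposed to compound for four days before flow analysis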
HNF4A DNA FP: change in binding of human HNF4A to DNA, primary screen, biochemical, fluorescence polarization, FITC-DNA. 1 h. 0.3% of 360,000 active. activity change, % at 10 µM. Hepatocyte nuclear factor 4-alpha (Homo sapiens), P41235; in the data active = activity change above about 30%, passing the limit was not always enough
HNF4a DNA conf: change in HNF4A binding to DNA, retest, confirmation, biochemical, fluorescence polarization, FITC-DNA. shares compounds with HNF4A DNA FP. 1 h. activity change, % at 12.5 µM. 99% of 210 active; call rule not given here
Starred values were filed as active, the others as inactive; i = inactive; u = inconclusive; x = not tested or not shown; + = active, no number.

SMILES | Exocytosis inh | CSN inh | Myeloid diff MLP | HNF4A DNA FP | HNF4a DNA conf
COC(=O)c1ccc2c(c1)c(-c1ccccc1)c(-c1ccccc1)n2C | 2.5 | 0.9 | i | -0.7 | x
O=C(CCCN1C(=O)/C(=C/c2ccccc2)SC1=S)Nc1ccc(C(=O)O)c(O)c1 | -1.3 | 4.9 | i | 1.3 | x
COc1ccc(-n2c(C)cc(/C=C3\SC(=S)NC3=O)c2C)cc1 | 3.7 | 22.0 | i | 40.1* | 59.0*
Nc1nc2ccccc2cc1C(=O)NCc1ccc(Cl)cc1Cl | -3.8 | -3.6 | i | -0.8 | x
CN1C(=O)/C(=C/C=C2/CCCN2C)N(C)C1=S | 11.7 | -4.0 | i | 45.6* | 82.0*
Cc1cn(CC(=O)NCCCN2CCCC2=O)c(=O)[nH]c1=O | -4.5 | 0.0 | i | 0.7 | x
COc1cc(/C=C(/C#N)c2nc3ccccc3c(=O)[nH]2)ccc1O | 1.6 | 80.4* | i | 46.5* | 57.9*
O=C1/C(=C/c2ccc([N+](=O)[O-])cc2)C=C(c2ccccc2)N1c1ccccc1 | 1.8 | 11.3 | i | 24.6 | x
NC(=O)CC(NC(=O)Cc1ccc(Br)cc1)c1ccc(NC2CCCC2)c([N+](=O)[O-])c1 (centres undefined) | -3.9 | 26.9 | i | 49.9* | 49.3*
N#CCC(=O)Nc1ccc(C(=O)OCC(=O)NC(=O)NCc2ccco2)cc1 | -16.6 | 35.6* | i | 33.9* | 39.5*
COc1ccc(/C=C2\SC(=S)N(CCC(=O)NC3=NCCS3)C2=O)cc1OC | 0.4 | -1.5 | i | 53.1* | 77.3*
CC(C)(C)N/N=C1\CC(c2ccccc2)Oc2ccccc21 (centres undefined) | -4.0 | 0.6 | i | 4.7 | x
COc1ccc(CNC(=O)N2CCN(c3cccc(C)c3C)CC2)cc1OC | 3.9 | -2.5 | i | 2.1 | x
COc1ccc2[nH]cc(/C=C/c3cc[n+](C)cc3)c2c1 | -1.3 | 32.5 | + | 52.1* | 113.7*
CCCN1CCc2c(sc(NC(=O)c3ccc(S(=O)(=O)N4CCCC4)cc3)c2C(N)=O)C1 | 4.1 | 14.5 | + | 41.4* | 53.8*
O=C(O)c1ccc(N=Cc2nc(-c3ccco3)oc2O)cc1 | -2.5 | 2.6 | i | 3.1 | x
NC(=O)c1ccc(=O)n(C2OC(CO)C(O)C2O)c1 (centres undefined) | 9.6 | 0.8 | i | -0.1 | x
